This is a sample that favours compounds with a hit; in the whole collection about 1.8% have one here.
SUMO1-SIM PPI: SUMO1-SIM interaction modulation | AID 602429 | SUMO1 binding to a labelled peptide, TR-FRET, 1 h | inhibition, % at 20 µM | P63165 | hit rate 0.33% among 360,000; in the data active = inhibition above about 37%
Target sequence (P63165 whole entry, looked up): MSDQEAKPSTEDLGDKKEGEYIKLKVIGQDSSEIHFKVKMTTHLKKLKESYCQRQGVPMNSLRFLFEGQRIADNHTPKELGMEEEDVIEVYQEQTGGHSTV
LMPTP block: LMPTP (human) inhibition; P24666; recombinant LMPTP-A, OMFP fluorogenic substrate, fluorescence intensity; inhibition, % at 20 µM; hit rate 0.22% among 360,000; AID 651560;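 active = compounds that cut the enzyme signal by at least half of the control window in the single-dose screen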;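 note: plate controls were DMSO wells with enzyme plus substrate for no effect and substrate without enzyme for full effect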
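Test system: LMPTP-A phosphatase enzyme; input: 0.625 nM LMPTP-A final; reagent: OMFP substrate, 400 µM final; compound dosing: 20 µM single dose, 3% DMSO; incubation: 50 min dark incubation at room temperature; measured by: endpoint fluorescence intensity from OMFP dephosphorylation; measure: % inhibition relative to no-enzyme and uninhibited control wells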
Scp-1 inhibitor: Scp-1 (human) phosphatase inhibition; hit rate 0.88% among 340,000; Q9GZU7; AID 493091; Recombinant Scp1, phosphopeptide, malachite green phosphate absorbance; inhibition, % at 20 µM;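 active = inhibition above about 50% at 20 µM, limit read from the data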;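 note: plate controls were DMSO wells with enzyme for no effect and wells lacking enzyme for full effect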
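Test system: SCP-1 phosphatase catalytic domain, residues 76-261 | Compound dosing: One concentration, 20 µM, with 1.0% DMSO | Schedule: 45 min room-temperature reaction, 5 min colour, 30 min stabiliser | Detection: Absorbance at 630 nm | Read-out basis: % inhibition of SCP-1 phosphate liberation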
STEP inh: blocks human striatal-enriched tyrosine phosphatase | recombinant STEP, OMFP fluorogenic substrate, fluorescence | hit rate 0.25% among 360,000 | inhibition, % at 20 µM | P54829 | AID 588621;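 active = inhibition at 20 µM, scaled per plate between control wells, above about 37%, limit read from the data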;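 note: 0% = DMSO with enzyme and substrate and 100% = substrate only without enzyme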
Target sequence (P54829 whole entry, looked up): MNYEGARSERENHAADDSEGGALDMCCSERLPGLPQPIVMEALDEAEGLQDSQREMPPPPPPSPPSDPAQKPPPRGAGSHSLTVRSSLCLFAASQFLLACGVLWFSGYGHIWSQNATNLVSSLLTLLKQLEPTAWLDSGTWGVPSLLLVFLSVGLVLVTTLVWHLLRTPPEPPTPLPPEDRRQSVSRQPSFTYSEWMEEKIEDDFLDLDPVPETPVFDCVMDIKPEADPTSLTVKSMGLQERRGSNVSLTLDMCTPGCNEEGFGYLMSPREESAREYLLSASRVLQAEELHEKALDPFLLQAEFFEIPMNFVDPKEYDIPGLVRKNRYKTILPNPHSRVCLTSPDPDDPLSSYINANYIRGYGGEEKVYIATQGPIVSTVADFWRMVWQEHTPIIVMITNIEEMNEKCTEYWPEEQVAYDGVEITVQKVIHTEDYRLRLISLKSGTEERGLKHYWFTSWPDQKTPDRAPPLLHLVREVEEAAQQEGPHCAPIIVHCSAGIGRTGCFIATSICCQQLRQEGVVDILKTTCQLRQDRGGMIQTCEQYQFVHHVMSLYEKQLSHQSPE
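Test system: STEP tyrosine phosphatase / Reagent: OMFP at 25 µM / Doses: 20 µM, 1% DMSO / Read-out: percent inhibition scaled to no-enzyme and uninhibited-enzyme controls, plate-pattern corrected / Detection: FITC-channel fluorescence of OMFP product / Medium: Bis-Tris buffer pH 6.0, 2.5 mM DTT, 0.005% Tween 20 / Schedule: 20 min at room temperature, dark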
DNMT1 inh: blocks human DNA methyltransferase DNMT1; AID 588458; hit rate 0.83% among 360,000; inhibition (reported as % activation of signal), % at 10 µM; DNMT1 molecular beacon, Hinp1I cleavage, fluorescence; in the data active = inhibition above about 50%
HKDC1 inh: HKDC1 (human) hexokinase inhibition. AID 493160. Q2TB90. hit rate 0.16% among 340,000. inhibition, % at 20 µM. recombinant HKDC1, G6PDH/diaphorase resazurin coupled fluorescence;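 active = inhibition above about 35% when tested at 20 µM, limit read from the data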;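 note: plate controls were DMSO wells with enzyme for no effect and DMSO wells lacking enzyme for full effect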
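Assay system: recombinant HKDC1 hexokinase; detection: coupled resazurin fluorescence, excitation 525 nm, emission 613 nm; benchmarks: DMSO-plus-enzyme-mix negative control, buffer-substituted positive control; compound dosing: single 20 µM dose; schedule: 90 min at room temperature in dark; also added: glucose plus 1 mM ATP as hexokinase substrates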
DNMT1 interf DR: shows spectral interference in the DNMT1 beacon assay | 200 tested, under 10 active | IC50, µM | molecular beacon fluorescence, spectral interference counter-screen | shares compounds with DNMT1 inh | AID 602382; call rule not given here
DNMT1 confirm: DNMT1 inhibition confirmation, single concentration; shares compounds with DNMT1 inh; DNMT1 molecular beacon HinP1I cleavage, fluorescence; inhibition, % at 10 µM; hit rate 8% among 2,300; AID 602385;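 active = average inhibition of at least 30% in the single-concentration confirmation test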
Beacon interf: shows spectral interference in the DNMT1 beacon assay | AID 602387 | hit rate 1% among 2,300 | shares compounds with DNMT1 inh | activation (fluorescence interference), % at 10 µM | DNMT1 molecular beacon spectral interference counterscreen, fluorescence 485/520;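 active = activation of at least 30% at 10 µM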;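 note: DNMT1 catalytic domain with a HinP1I cleavage step and a FAM/dabcyl DNA beacon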
* = called active by the depositor; . = not tested or not shown.

SMILES	SUMO1-SIM PPI	LMPTP block	Scp-1 inhibitor	STEP inh	DNMT1 inh	HKDC1 inh	DNMT1 confirm	Beacon interf	others
COC(=O)c1ccc(Nc2nc(-c3ccncc3)nc3ccccc23)cc1	38.1	2.6	4.5	1.2	8.3	0.7	.	.
COc1cccc(NS(=O)(=O)c2ccc3c(c2)C2C=CCC2C(c2ccc(C(=O)O)cc2)N3)c1 (stereo not drawn)	44.0*	8.8	13.6	6.4	89.7*	4.0	28.0	1.9	DNMT1 interf DR=>99
O=C(N/N=C/c1ccc([N+](=O)[O-])cc1)c1cccnc1	-26.6	0.9	5.2	-2.4	1.0	0.9	.	.
CC1CCN(C(=O)c2ccc(NS(=O)(=O)c3cccc4cccnc34)cc2)CC1	2.5	3.8	-0.8	-4.5	2.7	-0.3	.	.
CC1=C(C)CC(C(=O)NCCc2ccc(F)cc2)C(C(=O)O)C1 (stereo not drawn)	3.0	-1.0	-9.6	-0.3	1.3	-5.9	.	.
CCN1C(=NCCN2CCOCC2)N[C@@H](c2ccccc2)C(C(=O)OC)=C1C	2.0	0.0	6.1	-0.5	3.1	-5.6	.	.
CCCCn1c(SCC(=O)NCc2ccco2)nnc1-c1ccco1	3.0	0.0	0.0	-0.5	0.2	-1.5	.	.
O=C(CN(Cc1ccc(Br)cc1)S(=O)(=O)c1ccccc1)NCc1ccccn1	-3.5	-0.5	3.8	-0.8	86.8*	-5.6	4.5	5.0
Cc1ccc(NC(=O)N/C=C/c2ccco2)c(C)c1	-0.5	24.6	8.9	2.4	28.7	-8.2	.	.
COC(=O)[C@H](C)NC(=O)c1cc2c(cn1)[nH]c1ccccc12	0.7	3.3	-1.8	8.5	0.9	-29.8	.	.
CCCC[N+](C)(C)CCC(=O)NC(C)(C)CS(=O)(=O)[O-]	0.7	-0.7	42.8	7.1	66.1*	-0.8	5.0	1.2
Cc1nc2nc(-c3ccccc3)cc(=O)n2[nH]1	-2.4	-1.2	-4.3	-0.6	-3.1	-3.0	.	.
CCOC(=O)c1[nH]c2ccccc2c1NC(=O)c1ccc(S(=O)(=O)N2CCCC2)cc1	6.3	-1.2	-9.8	-0.7	-6.4	-5.6	.	.
CN(C)c1ccc(P(=O)(OCc2ccccc2)C(O)c2ccc(Br)cc2)cc1 (stereo not drawn)	4.6	1.1	-11.4	-0.6	6.7	-9.5	.	.
CCOC(=O)c1c(C)[nH]c(C(=O)OCC(=O)N2CCc3ccccc32)c1C	1.5	-0.1	-4.8	-1.7	61.9*	-3.1	3.9	-0.2
CCOC(=O)c1c(C)[nH]c(C(=O)OCC(=O)Nc2ccc(OCC)cc2)c1C	-3.8	0.0	21.4	-2.6	69.0*	-13.0	-0.8	-2.2
O=C1Nc2c(Cl)cc(Cl)cc2C1=O	-4.7	-0.2	-2.2	2.2	60.1*	16.8	15.9	-12.6	DNMT1 interf DR=>99
O=c1[nH]cc(F)c(=O)n1C1OC(CO)C(O)C1O (stereo not drawn)	2.5	-0.4	.	.	.	.	.	.
O=c1oc2ccccc2c(N2CCOCC2)c1[N+](=O)[O-]	-2.1	-0.1	3.2	0.3	1.5	2.6	.	.
COc1ccc(Br)cc1/C=N/n1nnnc1N	-22.3	-0.8	-6.5	0.6	53.2*	5.9	-0.1	19.6
CCN(CC)CCC(=O)Nc1cccc2c1C(=O)c1ccccc1C2=O	-36.1	1.2	-4.2	3.3	73.1*	8.5	52.8*	0.8	DNMT1 interf DR=>99
O=C(Nc1ccc(NC(=O)c2sc3ccccc3c2Cl)cc1Cl)c1ccco1	-1.2	-2.4	-1.5	4.6	74.7*	5.5	0.3	-1.7
CN(CC(=O)Nc1ccc(Cl)c(C(F)(F)F)c1)C(=O)c1cn2ccccc2n1	-0.4	-0.3	3.1	1.6	1.2	-2.9	.	.
Cc1ccc(CSc2nnc(SCC(=O)N/N=C/C=C/c3ccco3)s2)cc1	3.4	3.3	-5.7	-0.5	52.5*	-6.4	1.7	3.2
Nc1c(C(=O)NCc2ccccc2)nnn1Cc1ccc(F)cc1	4.1	0.6	-15.5	4.2	50.1*	-1.9	3.8	6.2
SMILES	SUMO1-SIM PPI	LMPTP block	Scp-1 inhibitor	STEP inh	DNMT1 inh	HKDC1 inh	DNMT1 confirm	Beacon interf	others
CC(=O)c1sc2nc(-c3ccco3)ccc2c1N	28.6	20.2	79.1*	15.1	67.3*	11.0	4.9	7.5
O=C(CCC(=O)N1CCN(c2ccccc2F)CC1)c1ccc(Cl)s1	-7.5	1.2	-5.0	2.7	-2.1	-2.0	.	.
COc1ccc(NC(=O)c2cc(-c3ccco3)nc3ccccc23)cc1S(=O)(=O)N1CCOCC1	0.1	21.4	85.0*	3.3	63.5*	6.3	20.7	0.0
c1cc2ccc3ccc(-n4cnnn4)c4ccc(c1)c2c34	-2.6	13.0	27.5	1.2	59.9*	-3.5	5.3	3.5
COc1ccc(Cc2nc3ccc(C(=O)NCCc4cccc(C)n4)cc3o2)cc1	1.1	0.9	0.0	0.3	0.4	2.4	.	.
COC(=O)C1CCN(C(=O)c2cc(-c3ccco3)nc3ccccc23)CC1	12.4	46.9	69.5*	6.5	85.8*	16.0	49.8*	3.0	DNMT1 interf DR=>99
